# dFosB act-1 – enhances mouse delta FosB homodimer DNA binding. actives 0.99% (n = 340,000). P13346. purified delta FosB, TAMRA-CDK5 oligo fluorescence polarization; percent of positive-control signal above neutral wells. activation, % at 25 µM;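 active = mean activation above about 17%, with every replicate also reaching it, limit read from the data, passing the limit was not always enough; inconclusive = only one of the two conditions met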
# Target sequence (P13346 whole entry, looked up): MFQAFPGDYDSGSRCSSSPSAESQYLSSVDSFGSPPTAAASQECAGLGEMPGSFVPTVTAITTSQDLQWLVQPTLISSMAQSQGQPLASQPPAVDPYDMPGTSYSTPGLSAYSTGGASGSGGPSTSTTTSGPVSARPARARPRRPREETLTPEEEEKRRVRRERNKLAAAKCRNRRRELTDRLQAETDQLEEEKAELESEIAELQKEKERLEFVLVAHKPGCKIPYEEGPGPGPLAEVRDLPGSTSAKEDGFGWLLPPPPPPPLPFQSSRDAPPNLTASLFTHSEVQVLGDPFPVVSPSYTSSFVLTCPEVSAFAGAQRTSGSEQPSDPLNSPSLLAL
# CAL PDZ FP-1 – blocks peptide binding to the human CAL PDZ domain | Q9HD26 | purified CAL PDZ, TMR-peptide fluorescence polarization, 1 h | actives 0.92% (n = 300,000) | AID 602252 | inhibition, % at 24.9 µM;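 active = mean inhibition of at least 30% with at least half of replicates also reaching 30%; inconclusive = no clear call, values can overlap the other calls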;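 also: 0% = DMSO neutral control and 100% = excess unlabeled competitor peptide PRC23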
# DYRK1A inh – Dyrk1A (rat) kinase inhibition; Q63470; ADP-Glo luminescence, NFATc1 peptide; inhibition, % at 12.5 µM; actives 0.43% (n = 310,000); in the data active = inhibition above about 50%;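 also: plate controls were vehicle with enzyme for no effect and no enzyme for full effect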
# CDK5 inh – blocks human CDK5/p35 kinase activity. Q00535+Q15078. Recombinant CDK5/p35, ADP-Glo luminescence, 60 min. inhibition, % at 10 µM. actives 0.01% (n = 330,000);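 active = highest replicate inhibition of at least 50% and at least 75% of replicates reaching 50%; inconclusive = only one of the two criteria met; inactive = both criteria failed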;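 also: plate controls were DMSO neutral control for no effect and GW8510 at 10 µM for full effect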
# Rtt109 HAT inh – blocks Candida albicans Rtt109/Vps75 acetyltransferase activity; inhibition, % at 34.9 µM; purified Rtt109/Vps75, ThioGlo CoA-SH fluorescence, 4 h; actives 0.16% (n = 330,000); Q5AAJ8;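 active = inhibition of at least 50% in every replicate; inconclusive = best replicate reaches 50% inhibition but some replicates fall short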
# CAL PDZ FP-2 – inhibitors of human CAL PDZ peptide binding; Q9HD26; purified CAL PDZ, TMR-peptide fluorescence polarization, 1 h; inhibition, % at 20 µM; actives 0.02% (n = 330,000); AID 504414;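 active = highest replicate inhibition of at least 40%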;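 also: plate controls were DMSO neutral control wells for no effect and unlabeled competitor peptide control wells for full effect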
#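 Read-out basis: mP drop reported as inhibition | Assay system: Tagged CAL PDZ protein CerCALP, purified | Benchmarks: Unlabelled peptide for full inhibition, DMSO wells as neutral | Schedule: 1 h incubation at room temperature before polarization reading | Buffer or medium: Sodium phosphate/NaCl buffer pH 7.4 with TCEP, IgG, Thesit | Doses: Single point, 20 µM | Measured by: Fluorescence polarization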
# dFosB act-2 – activators of mouse delta FosB homodimer DNA binding | shares compounds with dFosB act-1 | purified delta FosB, TAMRA-CDK5 oligo fluorescence polarization; normalised: neutral wells 0, positive control 100 | activation, % at 24.9 µM | 2,400 tested, under 10 active;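 active = highest replicate activation at or above 34% and every replicate reaching that threshold; inconclusive = meets only one of the two criteria; inactive = meets neither criterion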;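 also: higher polarization means more probe DNA bound by delta FosB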
# * marks the source's active call; other numbers are inactive results; ? = inconclusive; . = no result given. Compounds with a hit are over-represented: about 2.2% of the library has one in this group of screens.
SMILES,dFosB act-1,CAL PDZ FP-1,DYRK1A inh,CDK5 inh,Rtt109 HAT inh,CAL PDZ FP-2,dFosB act-2
CC(=O)c1cc2c(cc1N/C(=N/S(=O)(=O)c1ccc(Br)cc1)c1ccccc1)OCO2,62*,.,4,5,-8,-4,-1
COc1ccc(NC(=O)CSc2nnc(NC(=O)c3ccco3)s2)cc1OC,0,-4,-5,-2,-1,0,.
CCNc1ccc(C(=O)OCC(=O)c2cc(C)n(Cc3ccc4c(c3)OCO4)c2C)cc1[N+](=O)[O-],-4,-3,4,-3,-7,-3,.
O=C(CSc1ccccc1)N/N=C/c1ccccc1O,1,-1,-1,1,4,-1,.
O=C(CCNS(=O)(=O)c1ccccc1F)OCc1ccccc1Cl,-10,-3,.,0,8,-1,.
O=C(NC1CC1)C1CCN(C2CCN(C(=O)c3c(F)cccc3Cl)CC2)CC1,27*,-4,-2,-6,-2,1,2
CCOC(=O)CSc1nc2sc3c(c2c(=O)n1-c1ccccc1)CCN(C(C)C)C3,8,3,4,1,-6,-1,.
COC(=O)c1cc(NC(=S)N2CCN(C(=O)C3CCCO3)CC2)cc(C(=O)OC)c1 (stereo not given),-2,-5,-4,0,-4,-4,.
Cc1cccc(CSCc2ccc(C(=O)NC3CCCC3)o2)c1,-5,-2,-7,0,-21,-2,.
COc1ccc(CNC(=O)Cn2ncn3c(cc4ccccc43)c2=O)cc1,73*,-2,6,0,-6,0,1
Cc1cc(C(=O)N/N=C/c2ccc(-c3cccc([N+](=O)[O-])c3)o2)n[nH]1,33*,2,3,0,-6,0,0
COc1ccc2sc(-c3ccc(S(C)(=O)=O)cc3)c(C#CCO)c2c1,-5,-5,15,0,4,0,.
COC(=O)CC1C(=O)NCCN1C(=O)CSc1nc2ccc([N+](=O)[O-])cc2s1 (stereo not given),-2,-2,11,0,4,-2,.
CCC(=O)c1ccc(OCC(=O)OCC(=O)N2CCc3ccccc32)cc1,-5,-2,4,-1,-5,-2,.
CSCC(CO)NS(=O)(=O)c1ccc(C)cc1 (stereo not given),-6,-3,-10,2,7,-2,.
COc1ccc(-c2ccc3c(N)c(C(=O)c4ccc(OC)c(OC)c4)sc3n2)cc1,30*,-7,-1,0,-3,.,9
Cc1ccc(C(=O)OCC(=O)Nc2ccccc2Cl)c(O)c1,-3,0,-5,-1,8,-2,.
COC(=O)c1ccc2c(c1)C(C)(C)C(/C=C/c1ccc(O)cc1)=[N+]2C,119*,-31,6,11,-5,.,2
CCCc1ccccc1OCCNC(C)=O,7,-1,-3,-2,7,-4,.
COc1cccc(Oc2ccc(C(F)(F)F)cc2NC(=O)CN2C(=O)NC3(CCCC3)C2=O)c1,45*,-3,.,0,9,0,-2
COc1ccccc1CNC(=O)CN1C(=O)NC2(CCOc3ccccc32)C1=O (stereo not given),-1,-7,.,0,-4,0,.
COc1ccc(C(=O)n2cnc3ccccc32)cc1[N+](=O)[O-],-1,0,.,0,-3,0,.
C[N+](C)(C)C/C=C1/COCO1,-1,-1,-1,0,9,-1,.
O=C(Nc1ccc(OC(F)(F)F)cc1)N1CCN(c2ccnc3cc(Cl)ccc23)CC1,39*,-12,.,1,6,0,-4
CCN(C(=O)COC(=O)COc1ccc2c(c1)CCC2)c1c(N)n(Cc2ccccc2)c(=O)[nH]c1=O,24*,-4,5,0,0,-3,-1
SMILES,dFosB act-1,CAL PDZ FP-1,DYRK1A inh,CDK5 inh,Rtt109 HAT inh,CAL PDZ FP-2,dFosB act-2
Cc1ccc2[nH]c(O)c(N=NC(=O)C(C)n3cnc4ccccc4c3=O)c2c1 (stereo not given),-7,-5,9,-1,16,-1,.
COc1ccc(-n2nnc3c(=O)n(CC(=O)Nc4ccc5c(c4)OCCO5)cnc32)cc1OC,49*,-1,-4,-1,2,0,1
CC(=O)Nc1cc2c(cc1NC(=O)Cn1nc(-c3ccc4c(c3)OCCO4)ccc1=O)OCCO2,-4,.,0,0,1,-1,.
COc1cccc(-c2sc3ccccc3c2-c2ccc(OCCN3CCCCC3)cc2)c1,34*,-5,.,2,7,-4,1
Cc1ccc(SCc2c(C(=O)N/N=C/c3ccccc3)nnn2-c2nonc2N)cc1,25*,-3,0,1,-2,0,-1
C=CCNc1nc(C)c(CNc2c(C)cc(C)cc2C)nc1C#N,-5,0,-1,-1,-2,-3,.
O=C(Cn1cnc2sc(-c3ccccc3)cc2c1=O)NCc1ccccc1,32*,.,-6,0,2,-1,5
CC(=O)Nc1cccc(NC(=O)Nc2cccc3ccccc23)c1,21*,-1,4,-1,5,0,-3
NS(=O)(=O)c1ccc(CNC(=O)c2cc(-c3ccccn3)nc3ccc(Cl)cc23)cc1,21*,2,2,3,.,-1,-2
Cc1ccc2nc(C)cc(Nc3ccc([N+](=O)[O-])cc3)c2c1,63*,5,3,0,-1,0,1
O=C(OCCc1cc2ccccc2c(=O)o1)c1ccccc1C(F)(F)F,7,1,-3,1,-10,0,.
Cc1ccc(NC(=O)CCN2CC(C)OC(C)C2)cc1 (stereo not given),-15,-2,-9,0,5,-1,.
CC(C)c1nc(CNC(=O)CC2C(=O)NCCN2Cc2ccc(F)cc2Cl)cs1 (stereo not given),-5,.,10,-4,-2,-2,.
CC(C)C[C@@H](CN1CCC[C@@H]1CN1C(=O)C(=O)NC[C@@H]1Cc1ccccc1)N1C[C@H](Cc2ccc(O)cc2)N(CC2CCCCC2)C(=O)C1=O,-23,-3,.,-6,6,-1,.
COc1ccc2c(c1)[nH]c1c(=O)n(/N=C/c3ccc(OC)c(CN4CCCC4)c3)cnc12,66*,-4,15,0,15,-2,?
O=C(Nc1ccc(N2CCCCC2)cc1)c1ccc(F)cc1F,-2,3,-5,-1,-12,0,.
COc1ccc(CC(=O)Nc2nnc(-c3cccc([N+](=O)[O-])c3)s2)cc1,22*,.,2,0,-3,-1,1

# From PubChem
